What was measured:
[1] = Selectivity index, ratio of CC50 for human HepG2 cells in presence of 1% FBS to MIC for Acinetobacter baumannii isolate 246-01-C; type: toxicity; details: read-out: Selectivity Index
Acinetobacter baumannii [2] = experiment: Antibacterial activity against Acinetobacter baumannii isolate 07AC-336 after 18 hrs by broth microdilution method; type: functional; details: isolate 07AC-336, 18 h
Outline: (§1)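 Broth microdilution per CLSI in cation-adjusted Mueller-Hinton broth. 100 µL inoculum (~10^6 cfu/mL in CaMHB) mixed with 100 µL CaMHB containing compound, 0 to 128 µM. Incubated 18 h at 37 °C. MIC taken as the lowest concentration with no visible growth. Polymyxin B served as positive control. Isolates were stored at -80 °C in tryptone soy broth with 20% glycerol.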

Acinetobacter baumannii [3] = experiment: Antibacterial activity against Acinetobacter baumannii isolate 246-01-C after 18 hrs by broth microdilution method; type: functional; outline: as §1
[4] = Selectivity index, ratio of CC50 for human HepG2 cells in presence of 1% FBS to MIC for Acinetobacter baumannii ATCC 19606; type: toxicity; details: read-out: Selectivity Index
Staphylococcus aureus [5] = experiment: Antibacterial activity against methicillin-resistant Staphylococcus aureus ATCC 43300 after 18 hrs by broth microdilution method; type: functional; details: ATCC 43300, 18 h; outline: as §1
[6] = Selectivity index, ratio of CC50 for human HepG2 cells in presence of 1% FBS to MIC for Pseudomonas aeruginosa isolate M146201; type: toxicity; details: read-out: Selectivity Index
Outline: (§2)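 Selectivity index is CC50 (1% FBS) divided by MIC. […] They then got compound at 300 to 0.14 µM (3-fold steps) for 24 h at 37 °C, 5% CO2. Resazurin (10 µM, 2 h) was read at ex/em 560/590 in duplicate wells. For MIC, CLSI broth microdilution was run in CaMHB with ~10^6 cfu/mL inoculum and 0–128 µM compound.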

[7] = Selectivity index, ratio of CC50 for human HepG2 cells in presence of 1% FBS to MIC for Klebsiella pneumoniae isolate 1; type: toxicity; details: read-out: Selectivity Index
[8] = Selectivity index, ratio of CC50 for human HepG2 cells in presence of 1% FBS to MIC for Klebsiella pneumoniae isolate 248-33-D; type: toxicity; details: read-out: Selectivity Index
[9] = Selectivity index, ratio of CC50 for human HepG2 cells in presence of 1% FBS to MIC for vancomycin-resistant Enterococcus faecium ATCC 700221; type: toxicity; details: read-out: Selectivity Index; outline: as §2
Pseudomonas aeruginosa [10] = experiment: Antibacterial activity against Pseudomonas aeruginosa isolate 912 after 18 hrs by broth microdilution method; type: functional; details: isolate 912, 18 h; outline: as §1
Enterococcus faecium = experiment: Antibacterial activity against vancomycin-resistant Enterococcus faecium ATCC 700221 after 18 hrs by broth microdilution method; type: functional; details: ATCC 700221, 18 h; outline: as §1
[11] = Selectivity index, ratio of CC50 for human HepG2 cells in presence of 1% FBS to MIC for Acinetobacter baumannii isolate 07AC-336; type: toxicity; details: read-out: Selectivity Index
[12] = Selectivity index, ratio of CC50 for human HepG2 cells in presence of 1% FBS to MIC for Escherichia coli N2381; type: toxicity; details: read-out: Selectivity Index
[13] = Selectivity index, ratio of CC50 for human HepG2 cells in presence of 1% FBS to MIC for vancomycin-resistant Staphylococcus aureus ATCC 700699; type: toxicity; details: read-out: Selectivity Index; outline: as §2
[14] = Selectivity index, ratio of CC50 for human HepG2 cells in presence of 1% FBS to MIC for vancomycin-intermediate Staphylococcus aureus ATCC 700698; type: toxicity; details: read-out: Selectivity Index; outline: as §2
[15] = Selectivity index, ratio of CC50 for human HepG2 cells in presence of 1% FBS to MIC for Escherichia coli N11281; type: toxicity; details: read-out: Selectivity Index
[16] = Selectivity index, ratio of CC50 for human HepG2 cells in presence of 1% FBS to MIC for Pseudomonas aeruginosa isolate 912; type: toxicity; details: read-out: Selectivity Index; outline: as §2
[17] = Selectivity index, ratio of CC50 for human HepG2 cells in presence of 1% FBS to MIC for Pseudomonas aeruginosa QLD PSA 1; type: toxicity; details: read-out: Selectivity Index; outline: as §2
Escherichia coli = experiment: Antibacterial activity against Escherichia coli N4149 after 18 hrs by broth microdilution method; type: functional; details: N4149, 18 h; outline: as §1
[18] = Selectivity index, ratio of CC50 for human HepG2 cells in presence of 1% FBS to MIC for Escherichia coli N4149; type: toxicity; details: read-out: Selectivity Index
[19] = Selectivity index, ratio of CC50 for human HepG2 cells in presence of 1% FBS to MIC for Mycobacterium tuberculosis H37Rv ATCC 25618; type: toxicity; details: read-out: Selectivity Index
[20] = Selectivity index, ratio of CC50 for human HepG2 cells in presence of 1% FBS to MIC for Acinetobacter baumannii ATCC 17978 col10; type: toxicity; details: read-out: Selectivity Index
Staphylococcus aureus [21] = experiment: Antibacterial activity against vancomycin-resistant Staphylococcus aureus ATCC 700699 after 18 hrs by broth microdilution method; type: functional; details: ATCC 700699, 18 h; outline: as §1
[22] = Selectivity index, ratio of CC50 for human HepG2 cells in presence of 1% FBS to MIC for Pseudomonas aeruginosa ATCC 27853; type: toxicity; details: read-out: Selectivity Index; outline: as §2
Klebsiella pneumoniae [23] = experiment: Antibacterial activity against Klebsiella pneumoniae isolate 224-11-C after 18 hrs by broth microdilution method; type: functional; outline: as §1
Klebsiella pneumoniae [24] = experiment: Antibacterial activity against Klebsiella pneumoniae isolate 1 after 18 hrs by broth microdilution method; type: functional; details: isolate 1, 18 h; outline: as §1
[25] = Selectivity index, ratio of CC50 for human HepG2 cells in presence of 1% FBS to MIC for Klebsiella pneumoniae isolate M320445; type: toxicity; details: read-out: Selectivity Index
Pseudomonas aeruginosa [26] = experiment: Antibacterial activity against Pseudomonas aeruginosa isolate 18878B klon 1 after 18 hrs by broth microdilution method; type: functional; details: isolate 18878B klon 1, 18 h; outline: as §1
[27] = Selectivity index, ratio of CC50 for human HepG2 cells in presence of 1% FBS to MIC for Klebsiella pneumoniae isolate 224-11-C; type: toxicity; details: read-out: Selectivity Index
[28] = Selectivity index, ratio of CC50 for human HepG2 cells in presence of 1% FBS to MIC for Acinetobacter baumannii ATCC 17978; type: toxicity; details: read-out: Selectivity Index
Acinetobacter baumannii [29] = experiment: Antibacterial activity against Acinetobacter baumannii ATCC 19606 col10 after 18 hrs by broth microdilution method; type: functional; details: ATCC 19606 = CIP 70.34 = JCM 6841 col10, 18 h; outline: as §1
Pseudomonas aeruginosa [30] = experiment: Antibacterial activity against Pseudomonas aeruginosa isolate 19147nm after 18 hrs by broth microdilution method; type: functional; outline: as §1
Staphylococcus aureus [31] = experiment: Antibacterial activity against vancomycin-intermediate Staphylococcus aureus ATCC 700698 after 18 hrs by broth microdilution method; type: functional; details: ATCC 700698, 18 h; outline: as §1
[32] = Selectivity index, ratio of CC50 for human HepG2 cells in presence of 1% FBS to IC50 for CQ-sensitive GFP-fused Plasmodium falciparum D10; type: toxicity; details: read-out: Ratio IC50

| Structure (SMILES) | selectivity ratio [1] | MIC (Acinetobacter baumannii [2]) | MIC (Acinetobacter baumannii [3]) | selectivity ratio [4] | MIC (Staphylococcus aureus [5]) | selectivity ratio [6] | selectivity ratio [7] | selectivity ratio [8] | selectivity ratio [9] | MIC (Pseudomonas aeruginosa [10]) | MIC (Enterococcus faecium) | selectivity ratio [11] | selectivity ratio [12] | selectivity ratio [13] | selectivity ratio [14] | selectivity ratio [15] | selectivity ratio [16] | selectivity ratio [17] | MIC (Escherichia coli) | selectivity ratio [18] | further results |
| --- | --- | --- | --- | --- | --- | --- | --- | --- | --- | --- | --- | --- | --- | --- | --- | --- | --- | --- | --- | --- | --- |
| COc1ccc2c(c1)[I+]c1ccccc1-2 | 0.21 | > 70 µM | 35 µM | 0.39 | 4.4 µM | 0.11 | > 0.11 | > 0.11 | 1.6 | > 70 µM | 4.4 µM | > 0.11 | 0.21 | 0.78 | 0.78 | > 0.11 | > 0.11 | 0.11 | > 70 µM | > 0.11 | selectivity ratio [19]: 24; selectivity ratio [20]: 3.1; MIC (Staphylococcus aureus [21]): 8.7 µM; selectivity ratio [22]: > 0.11; MIC (Klebsiella pneumoniae [23]): > 70 µM; MIC (Klebsiella pneumoniae [24]): > 70 µM; selectivity ratio [25]: 0.11; MIC (Pseudomonas aeruginosa [26]): 18 µM; selectivity ratio [27]: > 0.11; selectivity ratio [28]: 0.39; MIC (Acinetobacter baumannii [29]): 2.2 µM; MIC (Pseudomonas aeruginosa [30]): 8.7 µM; MIC (Staphylococcus aureus [31]): 8.7 µM |
| Cc1cccc2c1-c1ccccc1[I+]2 | 1.2 | 2.2 µM | 2.3 µM | 1.2 | 36 µM | 1.2 | 0.04 | > 0.04 | 1.2 | 1.1 µM | 2.3 µM | 1.2 | 0.14 | 0.07 | 0.07 | 0.14 | 2.3 | 0.58 | > 72 µM | > 0.04 | selectivity ratio [19]: 19; selectivity ratio [20]: 4.6; selectivity ratio [32]: 37; MIC (Staphylococcus aureus [21]): 36 µM; selectivity ratio [22]: 0.14; MIC (Klebsiella pneumoniae [23]): > 72 µM; MIC (Klebsiella pneumoniae [24]): 72 µM; selectivity ratio [25]: 0.07; MIC (Pseudomonas aeruginosa [26]): 1.1 µM; selectivity ratio [27]: > 0.04; selectivity ratio [28]: 2.3; MIC (Acinetobacter baumannii [29]): 2.3 µM; MIC (Pseudomonas aeruginosa [30]): 0.57 µM; MIC (Staphylococcus aureus [31]): 36 µM |
| Clc1cccc2c1-c1ccccc1[I+]2 | < 2.4 | < 0.27 µM | < 0.27 µM | < 2.4 | 1.1 µM | 1.2 | 0.08 | 0.08 | < 2.4 | < 0.27 µM | < 0.27 µM | < 2.4 | 1.2 | 0.61 | 0.29 | 0.31 | < 2.4 | 1.2 | 0.54 µM | 1.2 | selectivity ratio [19]: 2.4; selectivity ratio [20]: < 2.4; selectivity ratio [32]: 13; MIC (Staphylococcus aureus [21]): 1.1 µM; selectivity ratio [22]: < 2.4; MIC (Klebsiella pneumoniae [23]): 8.6 µM; MIC (Klebsiella pneumoniae [24]): 8.6 µM; selectivity ratio [25]: 0.08; MIC (Pseudomonas aeruginosa [26]): < 0.27 µM; selectivity ratio [27]: 0.08; selectivity ratio [28]: < 2.4; MIC (Acinetobacter baumannii [29]): < 0.27 µM; MIC (Pseudomonas aeruginosa [30]): < 0.27 µM; MIC (Staphylococcus aureus [31]): 2.3 µM |
